Measured values reported in ChEMBL document CHEMBL3259739, “Synthesis and structure-activity relationship of trisubstituted thiazoles as Cdc7 kinase inhibitors” (Eur J Med Chem, 2014).

Columns and labels:
[1] = target: Vascular endothelial growth factor receptor 2 (Homo sapiens) (UniProt P35968); assay: Inhibition of VEGFR2 (unknown origin) at 1 uM relative to control; settings: values are per cent of control
[2] = target: T1, Dual specificity mitogen-activated protein kinase kinase 3 (Homo sapiens) (UniProt P46734); assay: Inhibition of MEK3 (unknown origin) at 1 uM relative to control; values are per cent of control
T1 sequence (whole entry): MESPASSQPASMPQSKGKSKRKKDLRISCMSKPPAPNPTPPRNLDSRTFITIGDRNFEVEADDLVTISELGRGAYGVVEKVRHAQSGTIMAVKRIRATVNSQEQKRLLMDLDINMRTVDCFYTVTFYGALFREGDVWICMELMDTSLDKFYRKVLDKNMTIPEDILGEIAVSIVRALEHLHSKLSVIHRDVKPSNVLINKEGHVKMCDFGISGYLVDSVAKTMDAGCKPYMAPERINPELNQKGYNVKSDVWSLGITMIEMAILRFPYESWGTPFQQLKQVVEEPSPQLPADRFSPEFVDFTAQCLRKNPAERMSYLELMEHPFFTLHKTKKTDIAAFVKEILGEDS

[3] = target: Tyrosine-protein kinase Fyn (Homo sapiens) (UniProt P06241); assay: Inhibition of FYN (unknown origin) at 1 uM relative to control; values are per cent of control
[4] = target: T2, TGF-beta receptor type-1 (Homo sapiens) (UniProt P36897); assay: Inhibition of TGFBR1 (unknown origin) at 1 uM relative to control; settings: values are per cent of control
T2 sequence (whole entry): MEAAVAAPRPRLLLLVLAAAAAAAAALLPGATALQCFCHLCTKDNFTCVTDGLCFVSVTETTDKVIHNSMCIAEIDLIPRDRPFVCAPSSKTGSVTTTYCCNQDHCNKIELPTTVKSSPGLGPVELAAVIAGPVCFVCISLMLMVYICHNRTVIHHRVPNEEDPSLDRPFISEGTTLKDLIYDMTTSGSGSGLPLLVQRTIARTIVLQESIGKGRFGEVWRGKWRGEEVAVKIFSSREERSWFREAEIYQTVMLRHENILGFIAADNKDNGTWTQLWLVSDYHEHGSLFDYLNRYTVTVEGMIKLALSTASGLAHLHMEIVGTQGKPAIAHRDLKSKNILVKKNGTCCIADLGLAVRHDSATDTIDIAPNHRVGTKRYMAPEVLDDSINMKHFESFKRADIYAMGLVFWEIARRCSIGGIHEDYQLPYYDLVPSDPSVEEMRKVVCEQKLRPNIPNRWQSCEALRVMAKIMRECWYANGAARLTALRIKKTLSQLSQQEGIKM
How it was run: (§1)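 KinomeSCAN competitive binding panel of 100 kinases; compounds tested at 1 µM in duplicate; read-out is percent […] control.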

[5] = target: T3, Serine/threonine-protein kinase TAO2 (Homo sapiens) (UniProt Q9UL54); assay: Inhibition of TAOK2 (unknown origin) at 1 uM relative to control; settings: values are per cent of control; how it was run: as §1
T3 sequence (whole entry): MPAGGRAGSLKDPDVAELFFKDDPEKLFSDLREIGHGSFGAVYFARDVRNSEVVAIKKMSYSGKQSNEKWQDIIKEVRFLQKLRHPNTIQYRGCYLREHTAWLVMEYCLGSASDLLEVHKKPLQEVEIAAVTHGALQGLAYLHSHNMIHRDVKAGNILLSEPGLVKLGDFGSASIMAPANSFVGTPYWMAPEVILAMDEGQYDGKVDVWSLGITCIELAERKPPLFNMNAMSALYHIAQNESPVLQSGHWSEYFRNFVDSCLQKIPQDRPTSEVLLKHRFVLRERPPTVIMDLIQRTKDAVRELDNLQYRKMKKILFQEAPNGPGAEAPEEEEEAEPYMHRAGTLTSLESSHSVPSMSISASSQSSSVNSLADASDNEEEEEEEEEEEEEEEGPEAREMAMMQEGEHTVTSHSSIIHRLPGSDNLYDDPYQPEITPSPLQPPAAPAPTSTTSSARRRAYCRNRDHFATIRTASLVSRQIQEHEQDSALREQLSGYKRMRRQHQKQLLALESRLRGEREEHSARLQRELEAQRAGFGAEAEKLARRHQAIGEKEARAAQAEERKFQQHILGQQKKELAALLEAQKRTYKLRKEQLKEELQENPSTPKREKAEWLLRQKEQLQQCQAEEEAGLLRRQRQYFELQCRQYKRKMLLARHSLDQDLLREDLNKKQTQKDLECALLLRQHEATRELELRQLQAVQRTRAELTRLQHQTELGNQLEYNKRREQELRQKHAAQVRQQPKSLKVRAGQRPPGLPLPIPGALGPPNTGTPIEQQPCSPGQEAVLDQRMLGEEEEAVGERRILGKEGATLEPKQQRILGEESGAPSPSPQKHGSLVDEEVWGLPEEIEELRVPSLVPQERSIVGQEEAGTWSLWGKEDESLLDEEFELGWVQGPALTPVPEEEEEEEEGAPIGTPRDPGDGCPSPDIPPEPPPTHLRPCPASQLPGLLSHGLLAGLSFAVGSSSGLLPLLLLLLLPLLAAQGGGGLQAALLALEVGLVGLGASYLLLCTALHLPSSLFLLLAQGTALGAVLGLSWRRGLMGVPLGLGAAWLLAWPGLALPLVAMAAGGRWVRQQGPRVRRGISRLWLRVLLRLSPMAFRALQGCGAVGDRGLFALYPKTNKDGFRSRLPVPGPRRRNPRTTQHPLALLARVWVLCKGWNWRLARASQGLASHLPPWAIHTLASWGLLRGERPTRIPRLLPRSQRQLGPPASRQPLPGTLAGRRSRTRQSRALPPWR

[6] = target: Fibroblast growth factor receptor 1 (Homo sapiens) (UniProt P11362); assay: Inhibition of FGFR1 (unknown origin) at 1 uM relative to control; values are per cent of control
[7] = target: Receptor-type tyrosine-protein kinase FLT3 (Homo sapiens) (UniProt P36888); assay: Inhibition of FLT3 (unknown origin) at 1 uM relative to control; values are per cent of control
[8] = target: Serine/threonine-protein kinase OSR1 (Homo sapiens) (UniProt O95747); assay: Inhibition of OSR1 (unknown origin) at 1 uM relative to control; values are per cent of control
Serine/threonine-protein kinase OSR1 (Homo sapiens), sequence (O95747 2-527 limits assumed): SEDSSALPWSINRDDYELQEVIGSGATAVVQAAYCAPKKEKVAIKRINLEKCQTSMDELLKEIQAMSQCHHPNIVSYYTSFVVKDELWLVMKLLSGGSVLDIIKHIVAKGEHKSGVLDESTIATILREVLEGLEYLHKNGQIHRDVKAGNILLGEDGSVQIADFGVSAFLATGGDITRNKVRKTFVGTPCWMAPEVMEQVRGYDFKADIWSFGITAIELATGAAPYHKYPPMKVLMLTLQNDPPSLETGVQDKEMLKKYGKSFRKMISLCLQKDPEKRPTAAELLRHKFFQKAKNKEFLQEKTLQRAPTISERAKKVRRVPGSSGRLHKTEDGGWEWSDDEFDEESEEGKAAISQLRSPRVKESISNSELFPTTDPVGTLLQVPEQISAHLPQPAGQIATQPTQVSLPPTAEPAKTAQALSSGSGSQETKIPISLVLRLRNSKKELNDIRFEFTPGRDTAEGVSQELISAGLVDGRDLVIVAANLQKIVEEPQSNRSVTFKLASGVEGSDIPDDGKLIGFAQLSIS

Fibroblast growth factor receptor 1 (Homo sapiens), sequence (P11362 22-822 limits assumed): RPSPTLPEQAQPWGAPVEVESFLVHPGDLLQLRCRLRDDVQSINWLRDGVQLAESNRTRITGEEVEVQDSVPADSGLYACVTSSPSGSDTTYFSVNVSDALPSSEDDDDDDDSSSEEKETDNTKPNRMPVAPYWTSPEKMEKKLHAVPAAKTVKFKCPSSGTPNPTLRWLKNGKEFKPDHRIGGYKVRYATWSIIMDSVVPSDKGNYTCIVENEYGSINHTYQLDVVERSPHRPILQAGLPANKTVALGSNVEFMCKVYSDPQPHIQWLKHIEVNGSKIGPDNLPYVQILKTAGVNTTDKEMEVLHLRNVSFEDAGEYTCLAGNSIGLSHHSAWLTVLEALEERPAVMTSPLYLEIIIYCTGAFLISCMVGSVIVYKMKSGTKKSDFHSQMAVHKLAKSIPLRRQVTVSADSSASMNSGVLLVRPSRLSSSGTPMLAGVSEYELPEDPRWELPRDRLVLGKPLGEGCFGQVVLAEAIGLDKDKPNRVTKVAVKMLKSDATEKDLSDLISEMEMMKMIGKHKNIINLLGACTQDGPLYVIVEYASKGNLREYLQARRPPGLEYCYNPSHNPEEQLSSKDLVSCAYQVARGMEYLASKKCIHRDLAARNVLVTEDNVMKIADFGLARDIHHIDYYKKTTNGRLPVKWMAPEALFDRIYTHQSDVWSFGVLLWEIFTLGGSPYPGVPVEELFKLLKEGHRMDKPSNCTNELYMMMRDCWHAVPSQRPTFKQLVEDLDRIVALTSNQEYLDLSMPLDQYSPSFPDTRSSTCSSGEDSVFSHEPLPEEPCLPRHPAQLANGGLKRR
Vascular endothelial growth factor receptor 2 (Homo sapiens), sequence (P35968 whole entry): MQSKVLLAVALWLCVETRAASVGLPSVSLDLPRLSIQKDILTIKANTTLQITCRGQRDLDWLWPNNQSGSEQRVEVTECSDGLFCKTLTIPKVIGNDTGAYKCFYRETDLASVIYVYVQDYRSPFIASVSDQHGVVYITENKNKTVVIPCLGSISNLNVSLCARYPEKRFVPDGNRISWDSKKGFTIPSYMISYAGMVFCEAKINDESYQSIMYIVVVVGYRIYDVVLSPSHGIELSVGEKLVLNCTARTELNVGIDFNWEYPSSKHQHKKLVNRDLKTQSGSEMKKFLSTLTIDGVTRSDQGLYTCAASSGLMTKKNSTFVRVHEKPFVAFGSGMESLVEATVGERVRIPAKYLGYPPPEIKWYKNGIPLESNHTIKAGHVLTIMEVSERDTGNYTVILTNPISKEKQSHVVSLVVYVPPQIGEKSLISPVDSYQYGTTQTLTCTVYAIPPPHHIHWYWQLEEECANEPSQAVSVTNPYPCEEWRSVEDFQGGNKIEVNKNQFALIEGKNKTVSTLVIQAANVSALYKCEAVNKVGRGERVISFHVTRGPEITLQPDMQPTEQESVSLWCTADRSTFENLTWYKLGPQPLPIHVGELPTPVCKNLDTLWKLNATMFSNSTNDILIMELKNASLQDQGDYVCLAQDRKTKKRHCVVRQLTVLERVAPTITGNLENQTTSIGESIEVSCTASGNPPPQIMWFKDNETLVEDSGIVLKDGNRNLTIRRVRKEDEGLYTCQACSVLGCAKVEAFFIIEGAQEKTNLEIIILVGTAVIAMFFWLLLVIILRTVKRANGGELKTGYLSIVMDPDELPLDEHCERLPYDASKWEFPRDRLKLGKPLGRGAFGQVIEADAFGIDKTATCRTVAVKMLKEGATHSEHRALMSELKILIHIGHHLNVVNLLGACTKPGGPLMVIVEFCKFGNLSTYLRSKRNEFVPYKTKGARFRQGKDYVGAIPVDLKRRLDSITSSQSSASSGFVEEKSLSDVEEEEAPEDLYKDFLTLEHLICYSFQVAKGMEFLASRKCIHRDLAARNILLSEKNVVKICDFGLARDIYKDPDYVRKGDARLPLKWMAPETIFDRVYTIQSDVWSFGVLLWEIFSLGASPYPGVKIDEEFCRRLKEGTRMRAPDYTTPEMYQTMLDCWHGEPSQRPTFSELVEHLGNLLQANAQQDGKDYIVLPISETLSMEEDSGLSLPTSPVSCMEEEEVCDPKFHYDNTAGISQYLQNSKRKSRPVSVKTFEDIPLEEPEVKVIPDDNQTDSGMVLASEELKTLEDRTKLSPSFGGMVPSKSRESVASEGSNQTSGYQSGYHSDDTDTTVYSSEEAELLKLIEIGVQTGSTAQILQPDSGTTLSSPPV
Tyrosine-protein kinase Fyn (Homo sapiens), sequence (P06241 2-537 limits assumed): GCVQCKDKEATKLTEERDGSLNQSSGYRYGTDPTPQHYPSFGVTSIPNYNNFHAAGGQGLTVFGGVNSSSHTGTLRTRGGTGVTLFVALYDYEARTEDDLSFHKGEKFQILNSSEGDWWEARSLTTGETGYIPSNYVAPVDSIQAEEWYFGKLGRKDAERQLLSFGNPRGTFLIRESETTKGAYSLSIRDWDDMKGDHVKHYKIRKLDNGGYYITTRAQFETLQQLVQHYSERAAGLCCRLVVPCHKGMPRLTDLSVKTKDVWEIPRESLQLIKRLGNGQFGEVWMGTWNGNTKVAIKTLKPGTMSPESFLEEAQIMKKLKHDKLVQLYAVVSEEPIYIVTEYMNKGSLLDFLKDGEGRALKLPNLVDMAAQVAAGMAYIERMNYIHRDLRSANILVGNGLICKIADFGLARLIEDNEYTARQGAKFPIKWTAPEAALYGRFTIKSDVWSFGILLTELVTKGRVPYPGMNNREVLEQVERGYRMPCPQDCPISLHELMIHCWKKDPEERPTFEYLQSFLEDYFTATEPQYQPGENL
Receptor-type tyrosine-protein kinase FLT3 (Homo sapiens), sequence (P36888 whole entry): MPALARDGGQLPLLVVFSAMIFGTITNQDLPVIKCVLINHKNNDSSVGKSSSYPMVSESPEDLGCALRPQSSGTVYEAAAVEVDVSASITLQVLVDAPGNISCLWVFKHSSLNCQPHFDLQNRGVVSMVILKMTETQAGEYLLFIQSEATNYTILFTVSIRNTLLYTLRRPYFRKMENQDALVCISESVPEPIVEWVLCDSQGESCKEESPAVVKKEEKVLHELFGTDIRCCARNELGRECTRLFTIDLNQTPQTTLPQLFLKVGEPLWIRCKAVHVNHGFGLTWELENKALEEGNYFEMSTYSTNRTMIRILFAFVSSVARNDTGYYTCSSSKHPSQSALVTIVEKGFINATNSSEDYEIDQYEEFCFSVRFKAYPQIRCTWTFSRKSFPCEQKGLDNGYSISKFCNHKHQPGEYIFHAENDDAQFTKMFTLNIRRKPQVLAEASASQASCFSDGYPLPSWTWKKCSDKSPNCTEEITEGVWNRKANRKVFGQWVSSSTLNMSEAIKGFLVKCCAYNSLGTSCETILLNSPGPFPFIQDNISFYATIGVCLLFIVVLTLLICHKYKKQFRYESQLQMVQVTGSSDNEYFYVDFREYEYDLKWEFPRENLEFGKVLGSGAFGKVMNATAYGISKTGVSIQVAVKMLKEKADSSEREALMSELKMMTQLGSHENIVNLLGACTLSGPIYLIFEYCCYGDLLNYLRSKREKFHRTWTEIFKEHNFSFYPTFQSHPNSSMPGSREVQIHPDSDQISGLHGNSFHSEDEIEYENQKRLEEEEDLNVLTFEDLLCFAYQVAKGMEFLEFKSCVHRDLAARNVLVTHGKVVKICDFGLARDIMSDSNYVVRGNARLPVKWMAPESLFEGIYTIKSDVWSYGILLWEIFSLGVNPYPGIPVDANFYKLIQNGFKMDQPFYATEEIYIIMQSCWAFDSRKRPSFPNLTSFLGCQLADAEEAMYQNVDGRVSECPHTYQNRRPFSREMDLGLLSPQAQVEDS

residual binding, % of control [1] [%]	residual activity [2] [%]	residual activity [3] [%]	residual binding, % of control [4] [%]	residual binding, % of control [5] [%]	residual activity [6] [%]	residual activity [7] [%]	residual activity [8] [%]	SMILES
74	100	100	100	100	89	87	100	CCOC(=O)c1sc(-c2ccncc2)nc1O
92	35	87	72	25	100	100	92	COc1ccc(-c2nc(-c3ccnc(N)n3)sc2C(N)=O)c(Cl)c1

SMILES	residual binding, % of control [1] [%]	residual activity [2] [%]	residual activity [3] [%]	residual binding, % of control [4] [%]	residual binding, % of control [5] [%]	residual activity [6] [%]	residual activity [7] [%]	residual activity [8] [%]
NC(=O)c1sc(-c2ccnc(N)n2)nc1-c1ccc(Cl)cc1Cl	56	25	76	91	55	87	66	82
